In ChEMBL document CHEMBL3877264, “Quinolidene-rhodanine conjugates: Facile synthesis and biological evaluation” (Eur J Med Chem, 2017):
Values after ≈ are worked out from the molar mass of the structure shown.

Legend:
[1] = Selectivity index, ratio of GI50 for human PANC1 cells to MIC for Mycobacterium tuberculosis H37Ra ATCC 25177 at dormant stage; format: toxicity, cell-based, PANC-1; conditions: read-out: Selectivity Index
Method in brief: (§1)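 SI is the cell-line GI50 divided by the dormant-stage mycobacterial MIC. […] THP-1 macrophages were PMA-differentiated for 24 h.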

[2] = Selectivity index, ratio of GI50 for HUVEC to MIC for Mycobacterium tuberculosis H37Ra ATCC 25177 at dormant stage
[3] = Selectivity index, ratio of GI50 for human A549 cells to MIC for Mycobacterium tuberculosis H37Ra ATCC 25177 at dormant stage; format: toxicity, cell-based; conditions: read-out: Selectivity Index; method in brief: as §1
[4] = Selectivity index, ratio of GI50 for […]-differentiated human THP1 cells to MIC for Mycobacterium tuberculosis H37Ra ATCC 25177 at dormant stage; format: toxicity, cell-based, THP-1; conditions: read-out: Selectivity Index; method in brief: as §1
[5] = tested on: Mycobacterium tuberculosis; experiment: Growth inhibition of Mycobacterium tuberculosis H37Ra ATCC 25177 at dormant stage measured after 12 days by XTT dye based two fold dilution method; format: functional; conditions: H37Ra ATCC 25177, 288 h
Method in brief: (§2)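 MTB H37Ra was grown in Dubos medium, then exposed in Mycobacterium pheli minimal medium (pH 6.6) to compounds dissolved in DMSO. The assay ended on day 8 (active) or day 12 (dormant). Viable cells were measured by XTT reduction menadione assay at 470 nm, blank-corrected, relative to vehicle control. Triplicates were expressed as mean ± SD. MIC came from dose-response curves.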

[6] = Selectivity index, ratio of GI50 for human HeLa cells to MIC for Mycobacterium tuberculosis H37Ra ATCC 25177 at dormant stage; format: toxicity, cell-based; conditions: read-out: Selectivity Index; method in brief: as §1
[7] = tested on: Mycobacterium tuberculosis; experiment: Growth inhibition of Mycobacterium bovis BCG ATCC 35743 at active stage measured after 8 days by nitrate reductase dye based two fold dilution method; format: functional; conditions: BCG str. ATCC 35743, 192 h
Method in brief: (§3)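 M. bovis BCG was grown in Dubos medium and assayed in Mycobacterium pheli minimal medium (pH 6.6), with compounds from DMSO stocks. Incubation lasted 8 days for active and 12 days for dormant cultures. Viability was read by nitrate reductase at 540 nm against cell-free blanks, with vehicle set as 100% growth. Primary screen was at 30, 10 and 3 µg/ml, in triplicate, mean ± SD. MIC was taken from dose-response curves.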

[8] = Selectivity index, ratio of GI50 for human THP1 cells to MIC for Mycobacterium tuberculosis H37Ra ATCC 25177 at dormant stage; format: toxicity, cell-based, THP-1; conditions: read-out: Selectivity Index; method in brief: as §1
[9] = tested on: Mycobacterium tuberculosis; experiment: Growth inhibition of Mycobacterium tuberculosis H37Ra ATCC 25177 at active stage measured after 8 days by XTT dye based two fold dilution method; format: functional; conditions: H37Ra ATCC 25177, 192 h; method in brief: as §2
[10] = tested on: Mycobacterium tuberculosis; experiment: Growth inhibition of Mycobacterium bovis BCG ATCC 35743 at dormant stage measured after 12 days by nitrate reductase dye based two fold dilution method; format: functional; conditions: BCG str. ATCC 35743, 288 h; method in brief: as §3
[11] = Selectivity index, ratio of GI50 for HUVEC to MIC for Mycobacterium bovis BCG ATCC 35743 at dormant stage; conditions: pooled result: one value given for 6 cell lines, strains, targets or settings; method in brief: as §1
[12] = Cytotoxicity against human THP1 cells measured after 48 hrs by MTT assay; format: toxicity, cell-based, THP-1
Method in brief: (§4)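 MTT assay with 48 h compound exposure. THP-1 macrophages made by 24 h PMA treatment. Each concentration tested in triplicate in one experiment. % cytotoxicity = (control−test)/(control−blank)×100, with control = cells + DMSO and blank = medium without cells. IC50 from % survival versus concentration plots.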

[13] = Cytotoxicity against human A549 cells measured after 48 hrs by MTT assay; format: toxicity, cell-based
[14] = Cytotoxicity against […]-differentiated human THP1 cells measured after 48 hrs by MTT assay; format: toxicity, cell-based, THP-1; method in brief: as §4
[15] = Cytotoxicity against human PANC1 cells measured after 48 hrs by MTT assay; format: toxicity, cell-based, PANC-1
[16] = Cytotoxicity against human HeLa cells measured after 48 hrs by MTT assay; format: toxicity, cell-based
[17] = Cytotoxicity against primary HUVEC measured after 48 hrs by MTT assay; format: toxicity, cell-based; conditions: human
[18] = tested on: Mycobacterium tuberculosis; experiment: Growth inhibition of Mycobacterium bovis BCG ATCC 35743 at dormant stage at 10 ug/ml measured after 12 days by nitrate reductase dye based two fold dilution method relative to control; format: functional; conditions: BCG str. ATCC 35743, 288 h, read-out: GI; method in brief: as §3
[19] = tested on: Staphylococcus aureus; experiment: Growth inhibition of Staphylococcus aureus NCIM 2010 at 30 ug/ml measured after 12 hrs relative to control; format: functional; conditions: NCIM 2010, 12 h, read-out: GI
Method in brief: (§5)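 Bacteria grown in LB at 37 °C and 180 rpm to OD 1. Compounds added to wells, then 0.1% inoculum of 1 OD culture (620 nm). Growth read as OD at 620 nm after 8 h for gram-negative and after 12 h for gram-positive strains.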

[20] = tested on: Bacillus subtilis; experiment: Growth inhibition of Bacillus subtilis NCIM 2079 at 30 ug/ml measured after 12 hrs relative to control; format: functional; conditions: NCIM 2079, 12 h, read-out: GI; method in brief: as §5
[21] = tested on: Staphylococcus aureus; experiment: Antibacterial activity against of Staphylococcus aureus NCIM 2010 measured after 12 hrs; format: functional; conditions: NCIM 2010, 12 h; method in brief: as §5
[22] = tested on: Pseudomonas fluorescens; experiment: Growth inhibition of Pseudomonas fluorescens NCIM 2036 at 10 ug/ml measured after 8 hrs relative to control; format: functional; conditions: NCIM 2036, 8 h, read-out: GI; method in brief: as §5
[23] = tested on: Escherichia coli; experiment: Growth inhibition of Escherichia coli NCIM 2688 at 10 ug/ml measured after 8 hrs relative to control; format: functional; conditions: NCIM 2688, 8 h, read-out: GI; method in brief: as §5
[24] = tested on: Pseudomonas fluorescens; experiment: Growth inhibition of Pseudomonas fluorescens NCIM 2036 at 3 ug/ml measured after 8 hrs relative to control; format: functional; conditions: NCIM 2036, 8 h, read-out: GI; method in brief: as §5
[25] = tested on: Mycobacterium tuberculosis; experiment: Growth inhibition of Mycobacterium bovis BCG ATCC 35743 at dormant stage at 3 ug/ml measured after 12 days by nitrate reductase dye based two fold dilution method relative to control; format: functional; conditions: BCG str. ATCC 35743, 288 h, read-out: GI; method in brief: as §3
[26] = tested on: Bacillus subtilis; experiment: Antibacterial activity against Bacillus subtilis NCIM 2079 measured after 12 hrs; format: functional; conditions: NCIM 2079, 12 h; method in brief: as §5
[27] = tested on: Pseudomonas fluorescens; experiment: Growth inhibition of Pseudomonas fluorescens NCIM 2036 at 30 ug/ml measured after 8 hrs relative to control; format: functional; conditions: NCIM 2036, 8 h, read-out: GI; method in brief: as §5
[28] = Antifungal activity against Fusarium oxysporum NCIM 1332 by standard agar method; format: functional
Method in brief: (§6)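 MICs determined by standard agar method; DMSO as solvent control.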

[29] = tested on: Escherichia coli; experiment: Antibacterial activity against Escherichia coli NCIM 2688 measured after 8 hrs; format: functional; conditions: NCIM 2688, 8 h; method in brief: as §5
[30] = tested on: Escherichia coli; experiment: Growth inhibition of Escherichia coli NCIM 2688 at 3 ug/ml measured after 8 hrs relative to control; format: functional; conditions: NCIM 2688, 8 h, read-out: GI; method in brief: as §5
[31] = tested on: Mycobacterium tuberculosis; experiment: Growth inhibition of Mycobacterium bovis BCG ATCC 35743 at dormant stage at 30 ug/ml measured after 12 days by nitrate reductase dye based two fold dilution method relative to control; format: functional; conditions: BCG str. ATCC 35743, 288 h, read-out: GI; method in brief: as §3
[32] = Antifungal activity against Cryptococcus neoformans NCIM 576 by standard agar method; format: functional; method in brief: as §6
[33] = tested on: Candida albicans; experiment: Antifungal activity against Candida albicans NCIM 3471 by standard agar method; format: functional; method in brief: as §6
[34] = tested on: Bacillus subtilis; experiment: Growth inhibition of Bacillus subtilis NCIM 2079 at 10 ug/ml measured after 12 hrs relative to control; format: functional; conditions: NCIM 2079, 12 h, read-out: GI; method in brief: as §5
[35] = tested on: Bacillus subtilis; experiment: Growth inhibition of Bacillus subtilis NCIM 2079 at 3 ug/ml measured after 12 hrs relative to control; format: functional; conditions: NCIM 2079, 12 h, read-out: GI; method in brief: as §5
[36] = tested on: Staphylococcus aureus; experiment: Growth inhibition of Staphylococcus aureus NCIM 2010 at 10 ug/ml measured after 12 hrs relative to control; format: functional; conditions: NCIM 2010, 12 h, read-out: GI; method in brief: as §5
[37] = tested on: Aspergillus flavus; experiment: Antifungal activity against Aspergillus flavus NCIM 539 by standard agar method; format: functional; method in brief: as §6
[38] = tested on: Aspergillus niger; experiment: Antifungal activity against Aspergillus niger NCIM 1196 by standard agar method; format: functional; method in brief: as §6
[39] = tested on: Pseudomonas fluorescens; experiment: Antibacterial activity against Pseudomonas fluorescens NCIM 2036 measured after 8 hrs; format: functional; conditions: NCIM 2036, 8 h; method in brief: as §5
[40] = tested on: Escherichia coli; experiment: Growth inhibition of Escherichia coli NCIM 2688 at 30 ug/ml measured after 8 hrs relative to control; format: functional; conditions: NCIM 2688, 8 h, read-out: GI; method in brief: as §5
[41] = tested on: Staphylococcus aureus; experiment: Growth inhibition of Staphylococcus aureus NCIM 2010 at 3 ug/ml measured after 12 hrs relative to control; format: functional; conditions: NCIM 2010, 12 h, read-out: GI; method in brief: as §5

CO[C@H]1/C=C/O[C@@]2(C)Oc3c(C)c(O)c4c(O)c(c(/C=N/N5CCN(C)CC5)c(O)c4c3C2=O)NC(=O)/C(C)=C\C=C\[C@H](C)[C@H](O)[C@@H](C)[C@@H](O)[C@@H](C)[C@H](OC(C)=O)[C@@H]1C [RIFAMPIN]
selectivity ratio [1]: 2500
Selectivity Index [2]: 2500
selectivity ratio [3]: 2500
selectivity ratio [4]: 2500
IC50 [5]: 0.0019 µg/mL (≈ 0.00231 µM)
IC90 [5]: 0.02 µg/mL (≈ 0.0243 µM)
selectivity ratio [6]: 2500
IC90 [7]: 0.0151 µg/mL (≈ 0.0183 µM)
selectivity ratio [8]: 2500
IC50 [9]: 0.0021 µg/mL (≈ 0.00255 µM)
IC90 [9]: 0.028 µg/mL (≈ 0.034 µM)
IC50 [10]: 0.0043 µg/mL (≈ 0.00523 µM)
IC90 [10]: 0.0173 µg/mL (≈ 0.021 µM)
Selectivity Index [11]: 2500

CC(=O)O[C@H]1C(=O)[C@@]2(C)[C@H]([C@H](OC(=O)c3ccccc3)[C@]3(O)C[C@H](OC(=O)[C@H](O)[C@@H](NC(=O)c4ccccc4)c4ccccc4)C(C)=C1C3(C)C)[C@]1(OC(C)=O)CO[C@@H]1C[C@@H]2O [PACLITAXEL]
GI50 at 48 h [12]: 5.7 µg/mL (≈ 6.68 µM)
GI50 at 48 h [13]: 0.04 µg/mL (≈ 0.0468 µM)
GI50 at 48 h [14]: > 100 µg/mL
GI50 at 48 h [15]: 5.8 µg/mL (≈ 6.79 µM)
GI50 at 48 h [16]: 0.08 µg/mL (≈ 0.0937 µM)
GI50 at 48 h [17]: > 10 µg/mL

O=C(O)CCN1C(=O)/C(=C/c2cc3cc(F)ccc3nc2Cl)SC1=S
inhibition of growth at 10 µg/mL [18]: 23.5%
inhibition of growth at 30 µg/mL [19]: -23.8%
inhibition of growth at 30 µg/mL [20]: -9.07%
MIC [21]: > 30 µg/mL
inhibition of growth at 10 µg/mL [22]: -7.25%
inhibition of growth at 10 µg/mL [23]: 21.4%
inhibition of growth at 3 µg/mL [24]: 9.73%
IC50 [5]: > 30 µg/mL
IC90 [5]: > 30 µg/mL
inhibition of growth at 3 µg/mL [25]: 18.2%
MIC [26]: > 30 µg/mL
inhibition of growth at 30 µg/mL [27]: 7.54%
MIC [28]: 50 µg/mL (≈ 126 µM)
MIC [29]: > 30 µg/mL
inhibition of growth at 3 µg/mL [30]: 15.7%
inhibition of growth at 30 µg/mL [31]: 59.8%
MIC [32]: 25 µg/mL (≈ 63 µM)
MIC [33]: 50 µg/mL (≈ 126 µM)
IC50 [7]: > 30 µg/mL
IC90 [7]: > 30 µg/mL
inhibition of growth at 10 µg/mL [34]: -4.74%
inhibition of growth at 3 µg/mL [35]: -5.16%
inhibition of growth at 10 µg/mL [36]: -12.1%
IC50 [9]: > 30 µg/mL
IC90 [9]: > 30 µg/mL
IC50 [10]: > 30 µg/mL
IC90 [10]: > 30 µg/mL
MIC [37]: 25 µg/mL (≈ 63 µM)
MIC [38]: 25 µg/mL (≈ 63 µM)
MIC [39]: > 30 µg/mL
inhibition of growth at 30 µg/mL [40]: 22.4%
inhibition of growth at 3 µg/mL [41]: 5.15%
